ChEMBL document CHEMBL4138250, “Regioselective IBX-Mediated Synthesis of Coumarin Derivatives with Antioxidant and Anti-influenza Activities” (J Nat Prod, 2017)
Values after ≈ are worked out from the molar mass of the structure shown.

How the values were obtained:
[1] = Antioxidant activity assessed as DPPH radical scavenging activity incubated for 30 mins under dark condition; type: functional
In short: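 Compounds serially diluted in EtOH (0.01−100 mg/mL) and added to freshly prepared DPPH (6 × 10−5 M in EtOH). Mixture shaken, kept 30 min in the dark, then absorbance read at 517 nm against a solvent blank. % scavenging is relative to a DPPH-only control, corrected for sample colour without DPPH. IC50 is the concentration giving 50% inhibition; triplicate runs.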

[2] = tested on: A549; test: Cytotoxicity against human A549 cells assessed as reduction in cell viability up to 120 ug/ml after 24 hrs by microscopic analysis; type: cell-based; settings: a549, 24 h
In short: (§1)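 A549 cells seeded at 2 × 10^5/mL; after 24 h, exposed to compounds at 10−120 μg/mL for a further 24 h. Viability assessed by microscopic examination, Trypan blue (0.02%) exclusion and MTT reduction. Cytotoxicity expressed as % reduction in viable cells relative to cultures treated with DMSO alone.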

[3] = tested on: A549; test: Cytotoxicity against human A549 cells assessed as reduction in cell viability up to 120 ug/ml after 24 hrs by tryphan blue exclusion assay; type: cell-based; settings: a549, 24 h; in short: as §1
[4] = tested on: A549; test: Cytotoxicity against human A549 cells assessed as reduction in cell viability up to 120 ug/ml after 24 hrs by MTT assay; type: cell-based; settings: a549, 24 h; in short: as §1
[5] = tested on: Influenza A virus; test: Antiviral activity against Influenza A virus (A/Puerto Rico/8/34(H1N1)) infected in A549 cells assessed as reduction in viral titer after 24 to 48 hrs by hemagglutination test; type: functional, organism-based; settings: A/Puerto Rico/8/1934(H1N1)
In short: (§2)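 Confluent A549 monolayers (DMEM, 10% FBS) infected with PR8 at MOI 0.0001 for 1 h at 37 °C, PBS-washed, then kept in 2% FBS medium. Compounds in DMSO were diluted in DMEM to final 30, 40, 60, 80 or 120 μg/mL, added after adsorption and kept to the end. DMSO was at most 0.2%, with matching DMSO-treated controls and mock infection. Supernatant HAU read at 24 and 48 h with human type 0 Rh+ erythrocytes.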

[6] = tested on: Influenza A virus; test: Antiviral activity against Influenza A virus (A/Puerto Rico/8/34(H1N1)) infected in A549 cells assessed as reduction in viral titer at 120 ug/ml after 24 to 48 hrs by hemagglutination test relative to control; type: functional, A/Puerto Rico/8/1934(H1N1); parameters: scale not given: the % may be the effect or the level left; in short: as §2

Structure (SMILES) | IC50 [1] | Activity [2] | Activity [3] | Activity [4] | Activity [5] | IC50 [5] | Activity [6]
O=c1ccc2ccc(O)cc2o1 [UMBELLIFERONE] | > 200000 µg/mL | Non-Toxic | Non-Toxic | Non-Toxic | Dose-dependent effect | 110 µg/mL (≈ 0.678 mM) | 50%
Nc1ccc2c(C(F)(F)F)cc(=O)oc2c1 |  | Non-Toxic | Non-Toxic | Non-Toxic | Dose-dependent effect | 51 µg/mL (≈ 0.223 mM) | 
O=c1cc(O)c2ccc(O)c(O)c2o1 | 24100 µg/mL (≈ 124 mM) |  |  |  |  |  | 
O=c1ccc2c(O)c(O)ccc2o1 |  | Non-Toxic | Non-Toxic | Non-Toxic | Dose-dependent effect | 106 µg/mL (≈ 0.598 mM) | 50%
O=c1ccc2cc(O)c(O)cc2o1 [ESCULETIN] | 37700 µg/mL (≈ 212 mM) |  |  |  |  |  | 
Nc1ccc2c(C(F)(F)F)cc(=O)oc2c1O | 9300 µg/mL (≈ 37.9 mM) | Non-Toxic | Non-Toxic | Non-Toxic | Dose-dependent effect | 47.8 µg/mL (≈ 0.195 mM) | 
O=c1ccc2ccc(O)c(O)c2o1 [DAPHNETIN] | 27200 µg/mL (≈ 153 mM) |  |  |  |  | 146 µg/mL (≈ 0.818 mM) | 
COc1cc2ccc(=O)oc2c(O)c1O [FRAXETIN] | 39200 µg/mL (≈ 188 mM) |  |  |  |  |  | 
Cc1cc(=O)oc2c(O)c(O)ccc12 [4-METHYLDAPHNETIN] | 22000 µg/mL (≈ 114 mM) | Non-Toxic | Non-Toxic | Non-Toxic | Dose-dependent effect | 91.5 µg/mL (≈ 0.476 mM) | 
O=c1ccc2cc(O)ccc2o1 [6-HYDROXYCOUMARIN] | > 200000 µg/mL | Non-Toxic | Non-Toxic | Non-Toxic | Dose-dependent effect | 110 µg/mL (≈ 0.678 mM) | 50%
O=c1ccc2cc(O)c(O)c(O)c2o1 | 8700 µg/mL (≈ 44.8 mM) | Non-Toxic | Non-Toxic | Non-Toxic | Dose-dependent effect | 69.9 µg/mL (≈ 0.36 mM) | 
O=c1ccc2c(O)c(O)c(O)cc2o1 | 2500 µg/mL (≈ 12.9 mM) | Non-Toxic | Non-Toxic | Non-Toxic | Dose-dependent effect | 47.9 µg/mL (≈ 0.247 mM) | 
